Source: ChEMBL document CHEMBL1127380, “(4-[18F]fluoro-3-iodobenzyl)guanidine, a potential MIBG analogue for positron emission tomography” (J Med Chem, 1994)

Columns and labels:
Mus musculus [1] = species on record: Mus musculus; experiment: Tissue distribution expressed as percentage injected dose per gram of tissue in normal mice heart after 4 hour; assay type: ADME, organism-based; conditions: in vivo
Procedure, shortened: (§1)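 Normal BALB/c mice, 26–29 g, given 4 μCi of the nca 18F tracer via tail vein. Groups killed with halothane at 1, 2 or 4 h post-injection. Tissues washed in saline, blot-dried, weighed and γ-counted for ¹⁸F. Values are mean ± SD as % ID/g; n = 10 at 1 and 2 h, n = 5 at 4 h.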

Mus musculus [2] = species on record: Mus musculus; experiment: tissue distribution expressed as percentage injected dose per gram of tissue in normal mice heart after 1 hour; assay type: ADME, organism-based; conditions: in vivo
Mus musculus [3] = species on record: Mus musculus; experiment: Tissue distribution expressed as percentage injected dose per gram of tissue in normal mice adrenals after 1 hour; assay type: ADME, organism-based, Adrenal gland; conditions: in vivo; procedure, shortened: as §1
Mus musculus [4] = species on record: Mus musculus; experiment: Tissue distribution expressed as percentage injected dose per gram of tissue in normal mice adrenals after 4 hour; assay type: ADME, organism-based, Adrenal gland; conditions: in vivo; procedure, shortened: as §1
Mus musculus [5] = species on record: Mus musculus; experiment: Tissue distribution expressed as percentage injected dose per gram of tissue in normal mice heart after 1 hour; assay type: ADME, organism-based; conditions: in vivo; procedure, shortened: as §1
Mus musculus [6] = species on record: Mus musculus; experiment: Tissue distribution expressed as percentage injected dose per gram of tissue in normal mice kidney after 4 hour; assay type: ADME, organism-based; conditions: in vivo; procedure, shortened: as §1
Mus musculus [7] = species on record: Mus musculus; experiment: Tissue distribution expressed as percentage injected dose per gram of tissue in normal mice large intestine after 1 hour; assay type: ADME, organism-based; conditions: in vivo; procedure, shortened: as §1
Mus musculus [8] = species on record: Mus musculus; experiment: Tissue distribution expressed as percentage injected dose per gram of tissue in normal mice large intestine after 2 hour; assay type: ADME, organism-based; conditions: in vivo; procedure, shortened: as §1
Mus musculus [9] = species on record: Mus musculus; experiment: Tissue distribution expressed as percentage injected dose per gram of tissue in normal mice large intestine after 4 hour; assay type: ADME, organism-based; conditions: in vivo; procedure, shortened: as §1
Mus musculus [10] = species on record: Mus musculus; experiment: Tissue distribution expressed as percentage injected dose per gram of tissue in normal mice liver after 1 hour; assay type: ADME, organism-based; conditions: in vivo; procedure, shortened: as §1
Mus musculus [11] = species on record: Mus musculus; experiment: Tissue distribution expressed as percentage injected dose per gram of tissue in normal mice bone after 2 hour; assay type: ADME, organism-based, Bone element; conditions: in vivo; procedure, shortened: as §1
Mus musculus [12] = species on record: Mus musculus; experiment: Tissue distribution expressed as percentage injected dose per gram of tissue in normal mice bone after 4 hour; assay type: ADME, organism-based, Bone element; conditions: in vivo; procedure, shortened: as §1
Mus musculus [13] = species on record: Mus musculus; experiment: Tissue distribution expressed as percentage injected dose per gram of tissue in normal mice brain after 1 hour; assay type: ADME, organism-based; conditions: in vivo; procedure, shortened: as §1
Mus musculus [14] = species on record: Mus musculus; experiment: Tissue distribution expressed as percentage injected dose per gram of tissue in normal mice brain after 2 hour; assay type: ADME, organism-based; conditions: in vivo; procedure, shortened: as §1
Mus musculus [15] = species on record: Mus musculus; experiment: Tissue distribution expressed as percentage injected dose per gram of tissue in normal mice brain after 4 hour; assay type: ADME, organism-based; conditions: in vivo; procedure, shortened: as §1
Mus musculus [16] = species on record: Mus musculus; experiment: Tissue distribution expressed as percentage injected dose per gram of tissue in normal mice heart after 2 hour; assay type: ADME, organism-based; conditions: in vivo; procedure, shortened: as §1
Mus musculus [17] = species on record: Mus musculus; experiment: Tissue distribution expressed as percentage injected dose per gram of tissue in normal mice liver after 2 hour; assay type: ADME, organism-based; conditions: in vivo; procedure, shortened: as §1
Mus musculus [18] = species on record: Mus musculus; experiment: Tissue distribution expressed as percentage injected dose per gram of tissue in normal mice liver after 4 hour; assay type: ADME, organism-based; conditions: in vivo; procedure, shortened: as §1
Mus musculus [19] = species on record: Mus musculus; experiment: Tissue distribution expressed as percentage injected dose per gram of tissue in normal mice lungs after 1 hour; assay type: ADME, organism-based, Lung; conditions: in vivo; procedure, shortened: as §1
Mus musculus [20] = species on record: Mus musculus; experiment: Tissue distribution expressed as percentage injected dose per gram of tissue in normal mice lungs after 2 hour; assay type: ADME, organism-based, Lung; conditions: in vivo; procedure, shortened: as §1
Mus musculus [21] = species on record: Mus musculus; experiment: Tissue distribution expressed as percentage injected dose per gram of tissue in normal mice lungs after 4 hour; assay type: ADME, organism-based, Lung; conditions: in vivo; procedure, shortened: as §1
Mus musculus [22] = species on record: Mus musculus; experiment: Tissue distribution expressed as percentage injected dose per gram of tissue in normal mice muscle after 1 hour; assay type: ADME, organism-based; conditions: in vivo; procedure, shortened: as §1
Mus musculus [23] = species on record: Mus musculus; experiment: Tissue distribution expressed as percentage injected dose per gram of tissue in normal mice muscle after 2 hour; assay type: ADME, organism-based; conditions: in vivo; procedure, shortened: as §1
Mus musculus [24] = species on record: Mus musculus; experiment: Tissue distribution expressed as percentage injected dose per gram of tissue in normal mice muscle after 4 hour; assay type: ADME, organism-based; conditions: in vivo; procedure, shortened: as §1
Mus musculus [25] = species on record: Mus musculus; experiment: Tissue distribution expressed as percentage injected dose per gram of tissue in normal mice small intestine after 1 hour; assay type: ADME, organism-based; conditions: in vivo; procedure, shortened: as §1
Mus musculus [26] = species on record: Mus musculus; experiment: Tissue distribution expressed as percentage injected dose per gram of tissue in normal mice small intestine after 2 hour; assay type: ADME, organism-based; conditions: in vivo; procedure, shortened: as §1
Mus musculus [27] = species on record: Mus musculus; experiment: Tissue distribution expressed as percentage injected dose per gram of tissue in normal mice small intestine after 4 hour; assay type: ADME, organism-based; conditions: in vivo; procedure, shortened: as §1
Mus musculus [28] = species on record: Mus musculus; experiment: Tissue distribution expressed as percentage injected dose per gram of tissue in normal mice spleen after 1 hour; assay type: ADME, organism-based; conditions: in vivo; procedure, shortened: as §1
Mus musculus [29] = species on record: Mus musculus; experiment: Tissue distribution expressed as percentage injected dose per gram of tissue in normal mice spleen after 2 hour; assay type: ADME, organism-based; conditions: in vivo; procedure, shortened: as §1
Mus musculus [30] = species on record: Mus musculus; experiment: Tissue distribution expressed as percentage injected dose per gram of tissue in normal mice spleen after 4 hour; assay type: ADME, organism-based; conditions: in vivo; procedure, shortened: as §1
Mus musculus [31] = species on record: Mus musculus; experiment: Tissue distribution expressed as percentage injected dose per gram of tissue in normal mice stomach after 1 hour; assay type: ADME, organism-based; conditions: in vivo; procedure, shortened: as §1
Mus musculus [32] = species on record: Mus musculus; experiment: Tissue distribution expressed as percentage injected dose per gram of tissue in normal mice stomach after 2 hour; assay type: ADME, organism-based; conditions: in vivo; procedure, shortened: as §1
Mus musculus [33] = species on record: Mus musculus; experiment: Tissue distribution expressed as percentage injected dose per gram of tissue in normal mice stomach after 4 hour; assay type: ADME, organism-based; conditions: in vivo; procedure, shortened: as §1
Mus musculus [34] = species on record: Mus musculus; experiment: Tissue distribution expressed as percentage injected dose per gram of tissue in normal mice thyroid after 1 hour; assay type: ADME, organism-based, Thyroid gland; conditions: in vivo; procedure, shortened: as §1
Mus musculus [35] = species on record: Mus musculus; experiment: Tissue distribution expressed as percentage injected dose per gram of tissue in normal mice thyroid after 2 hour; assay type: ADME, organism-based, Thyroid gland; conditions: in vivo; procedure, shortened: as §1
Mus musculus [36] = species on record: Mus musculus; experiment: Tissue distribution expressed as percentage injected dose per gram of tissue in normal mice thyroid after 4 hour; assay type: ADME, organism-based, Thyroid gland; conditions: in vivo; procedure, shortened: as §1
Mus musculus [37] = species on record: Mus musculus; experiment: Tissue distribution expressed as percentage injected dose per gram of tissue in normal mice kidney after 2 hour; assay type: ADME, organism-based; conditions: in vivo; procedure, shortened: as §1
Mus musculus [38] = species on record: Mus musculus; experiment: Tissue distribution expressed as percentage injected dose per gram of tissue in normal mice adrenals after 2 hour; assay type: ADME, organism-based, Adrenal gland; conditions: in vivo; procedure, shortened: as §1
Mus musculus [39] = species on record: Mus musculus; experiment: Tissue distribution expressed as percentage injected dose per gram of tissue in normal mice blood after 1 hour; assay type: ADME, organism-based; conditions: in vivo; procedure, shortened: as §1
Mus musculus [40] = species on record: Mus musculus; experiment: Tissue distribution expressed as percentage injected dose per gram of tissue in normal mice blood after 2 hour; assay type: ADME, organism-based; conditions: in vivo; procedure, shortened: as §1
Mus musculus [41] = species on record: Mus musculus; experiment: Tissue distribution expressed as percentage injected dose per gram of tissue in normal mice blood after 4 hour; assay type: ADME, organism-based; conditions: in vivo; procedure, shortened: as §1
Mus musculus [42] = species on record: Mus musculus; experiment: Tissue distribution expressed as percentage injected dose per gram of tissue in normal mice bone after 1 hour; assay type: ADME, organism-based, Bone element; conditions: in vivo; procedure, shortened: as §1
SK-N-SH = experiment: The compound was tested for the concentration of inhibition by unlabelled analogues to SK-N-SH human neuroblastoma cells; assay type: functional, cell-based
Procedure, shortened: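 SK-N-SH neuroblastoma cells, 4 × 10⁵/well, with about 1 μCi 18F-labelled tracer or 0.1 μCi nca [¹²⁵I]MIBG plus graded concentrations of unlabelled benzylguanidines, in triplicate; 2 h at 37 °C. Nonspecific binding: 1 μM desipramine preincubation, 30 min. Cells washed twice in PBS, lysed in 0.5 N NaOH, γ-counted. Specific binding as % of control plotted against inhibitor concentration.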

Mus musculus [43] = species on record: Mus musculus; experiment: Tissue distribution expressed as percentage injected dose per gram of tissue in normal mice kidney after 1 hour; assay type: ADME, organism-based; conditions: in vivo; procedure, shortened: as §1

N=C(N)NCc1ccc(F)cc1
ID/g (Mus musculus [1]): 5.9% | ID/g (Mus musculus [2]): 9.7% | ID/g (Mus musculus [3]): 15.3% | ID/g (Mus musculus [4]): 20.3%

N=C(N)NCc1cccc(F)c1 [M-FLUOROBENZYLGUANIDINE]
ID/g (Mus musculus [5]): 21% | ID/g (Mus musculus [1]): 10.5% | ID/g (Mus musculus [3]): 13.9% | ID/g (Mus musculus [4]): 23.8%

N=C(N)NCc1ccc(F)c(I)c1
ID/g (Mus musculus [6]): 1.9% | ID/g (Mus musculus [7]): 3.8% | ID/g (Mus musculus [8]): 4.5% | ID/g (Mus musculus [9]): 3.8% | ID/g (Mus musculus [10]): 10.5% | ID/g (Mus musculus [11]): 0.9% | ID/g (Mus musculus [12]): 0.7% | ID/g (Mus musculus [13]): 0.1% | ID/g (Mus musculus [14]): 0.1% | ID/g (Mus musculus [15]): 0.2% | ID/g (Mus musculus [5]): 18.2% | ID/g (Mus musculus [16]): 19.5% | ID/g (Mus musculus [1]): 18.3% | ID/g (Mus musculus [17]): 9.2% | ID/g (Mus musculus [18]): 6.8% | ID/g (Mus musculus [19]): 9.7% | ID/g (Mus musculus [20]): 5.5% | ID/g (Mus musculus [21]): 4% | ID/g (Mus musculus [22]): 1.7% | ID/g (Mus musculus [23]): 1.7% | ID/g (Mus musculus [24]): 1.5% | ID/g (Mus musculus [25]): 5.5% | ID/g (Mus musculus [26]): 4.3% | ID/g (Mus musculus [27]): 3% | ID/g (Mus musculus [28]): 3.8% | ID/g (Mus musculus [29]): 3.7% | ID/g (Mus musculus [30]): 3.2% | ID/g (Mus musculus [31]): 3% | ID/g (Mus musculus [32]): 2.4% | ID/g (Mus musculus [33]): 1.9% | ID/g (Mus musculus [34]): 1.8% | ID/g (Mus musculus [35]): 1.9% | ID/g (Mus musculus [36]): 1.5% | ID/g (Mus musculus [37]): 2.3% | ID/g (Mus musculus [3]): 21.3% | ID/g (Mus musculus [38]): 19.2% | ID/g (Mus musculus [4]): 19.7% | ID/g (Mus musculus [39]): 0.9% | ID/g (Mus musculus [40]): 0.7% | ID/g (Mus musculus [41]): 0.4% | ID/g (Mus musculus [42]): 1.1% | IC50 (SK-N-SH; Homo sapiens, SK-N-SH): 200 nM | IC50 (SK-N-SH; sk-n-sh): 200 nM | ID/g (Mus musculus [43]): 2.6%
